Experimental data: ChEMBL document CHEMBL1155504, “Synthesis of 4-[(diethylamino)methyl]-phenol derivatives as novel cholinesterase inhibitors with selectivity towards butyrylcholinesterase” (Bioorg Med Chem Lett, 2010)
The source made the active and inactive calls. No cut-off for these calls is given here.

Tests used:
Acetylcholinesterase = Acetylcholinesterase (Electrophorus electricus, UniProt O42275); experiment: Inhibition of electric eel AChE after 15 mins by Ellman's method
[1] = Selectivity ratio of IC50 for electric eel AChE to IC50 for horse serum BChE
How it was run: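 Ellman assay for each enzyme: enzyme, DTNB and test compound in 0.1 M potassium phosphate buffer, pH 8.0, pre-incubated 15 min at 37 °C. Started with ATC (AChE) or BTC (BChE) and read at 412 nm for 1 min. Five compound concentrations, each in triplicate; DMSO reference, enzyme-free blank. Ratio taken from the two IC50 values.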

Cholinesterase = Cholinesterase (Equus caballus, UniProt P81908); experiment: Inhibition of horse serum BChE after 15 mins by Ellman's method
Chain of Cholinesterase (P81908 whole entry): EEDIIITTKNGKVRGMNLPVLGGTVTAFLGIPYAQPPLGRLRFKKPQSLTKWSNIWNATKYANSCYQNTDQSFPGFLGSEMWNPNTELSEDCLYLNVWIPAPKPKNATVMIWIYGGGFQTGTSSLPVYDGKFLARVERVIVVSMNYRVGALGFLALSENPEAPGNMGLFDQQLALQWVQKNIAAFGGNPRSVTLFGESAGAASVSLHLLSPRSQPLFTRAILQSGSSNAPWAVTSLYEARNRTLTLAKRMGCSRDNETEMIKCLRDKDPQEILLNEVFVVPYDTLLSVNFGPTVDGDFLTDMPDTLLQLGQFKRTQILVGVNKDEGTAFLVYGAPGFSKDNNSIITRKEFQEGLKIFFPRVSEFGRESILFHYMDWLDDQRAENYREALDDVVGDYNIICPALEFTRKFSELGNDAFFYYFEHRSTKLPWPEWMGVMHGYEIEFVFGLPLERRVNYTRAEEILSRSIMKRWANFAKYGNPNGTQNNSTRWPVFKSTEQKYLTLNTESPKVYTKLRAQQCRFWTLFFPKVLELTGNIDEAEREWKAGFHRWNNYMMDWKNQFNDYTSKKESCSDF

[2] = molecular target: Cholinesterase (Equus caballus) (UniProt P81908); experiment: Mixed-type inhibition of horse serum BChE at 10 to 20 nM by Lineweaver-Burke plot analysis
Chain of Cholinesterase (Equus caballus) (P81908 whole entry): as above
How it was run: (§1)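 Ellman assay: enzyme, DTNB and inhibitor in 0.1 M potassium phosphate buffer, pH 8.0, pre-incubated 15 min at 37 °C. Reaction started with butyrylthiocholine at 100–500 (unit unclear) and followed by absorbance at 412 nm. Inhibitor absent or at two levels. Inhibition type assigned from Lineweaver–Burk plots (1/V versus 1/[S]).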

[3] = molecular target: Acetylcholinesterase (Electrophorus electricus) (UniProt O42275); experiment: Mixed-type inhibition of electric eel AChE at 50 to 100 nM by Lineweaver-Burke plot analysis
Chain of Acetylcholinesterase (Electrophorus electricus) (O42275 24-633 limits assumed): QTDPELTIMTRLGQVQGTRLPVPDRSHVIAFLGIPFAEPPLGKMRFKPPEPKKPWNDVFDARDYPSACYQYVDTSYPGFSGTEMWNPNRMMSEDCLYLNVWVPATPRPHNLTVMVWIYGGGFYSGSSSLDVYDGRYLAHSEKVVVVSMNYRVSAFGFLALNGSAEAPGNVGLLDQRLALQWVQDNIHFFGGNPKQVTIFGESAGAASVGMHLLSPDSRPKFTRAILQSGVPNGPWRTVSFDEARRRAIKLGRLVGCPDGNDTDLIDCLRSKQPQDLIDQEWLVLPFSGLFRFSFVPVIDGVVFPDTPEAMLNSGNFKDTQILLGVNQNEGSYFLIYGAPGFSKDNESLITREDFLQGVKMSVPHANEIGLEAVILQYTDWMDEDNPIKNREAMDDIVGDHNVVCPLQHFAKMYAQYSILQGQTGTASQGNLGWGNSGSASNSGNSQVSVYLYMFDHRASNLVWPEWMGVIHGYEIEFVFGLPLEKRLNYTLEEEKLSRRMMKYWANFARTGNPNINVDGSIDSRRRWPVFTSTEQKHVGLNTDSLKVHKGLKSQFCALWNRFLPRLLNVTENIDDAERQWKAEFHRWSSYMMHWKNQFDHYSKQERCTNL
How it was run: as §1, with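 “acetylthiocholine” for “butyrylthiocholine”, “100–400” for “100–500”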

Chain of Acetylcholinesterase (O42275 whole entry): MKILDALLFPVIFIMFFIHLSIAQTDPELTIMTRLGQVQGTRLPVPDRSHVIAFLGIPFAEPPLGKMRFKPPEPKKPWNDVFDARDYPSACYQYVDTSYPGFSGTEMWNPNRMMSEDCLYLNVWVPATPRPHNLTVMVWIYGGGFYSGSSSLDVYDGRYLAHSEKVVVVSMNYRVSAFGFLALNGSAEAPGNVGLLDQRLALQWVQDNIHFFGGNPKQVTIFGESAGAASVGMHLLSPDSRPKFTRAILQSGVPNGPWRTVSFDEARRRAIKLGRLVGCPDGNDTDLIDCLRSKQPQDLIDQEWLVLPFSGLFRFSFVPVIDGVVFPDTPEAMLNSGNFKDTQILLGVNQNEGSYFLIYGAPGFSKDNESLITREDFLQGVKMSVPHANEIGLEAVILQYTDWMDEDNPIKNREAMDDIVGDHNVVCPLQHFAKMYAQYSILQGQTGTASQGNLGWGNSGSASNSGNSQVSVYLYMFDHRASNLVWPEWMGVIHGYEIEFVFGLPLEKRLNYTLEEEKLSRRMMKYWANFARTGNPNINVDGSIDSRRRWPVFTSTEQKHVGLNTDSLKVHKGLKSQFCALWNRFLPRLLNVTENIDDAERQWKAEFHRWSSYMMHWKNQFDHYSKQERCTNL

Row | Structure (SMILES) | IC50 (Acetylcholinesterase) | Ratio IC50 [1] | IC50 (Cholinesterase) | Activity [2] | inhibition [3]
1 | CCCCN(CCCC)CCCCCOc1ccc(CN(CC)CC)cc1 | 2460 nM | 1.29 | 1900 nM | – | –
2 | CCN(CC)Cc1ccc(OCCCCCN2CCN(C)CC2)cc1 | 2480 nM | 0.27 | 9350 nM | – | –
3 | CCN(CC)Cc1ccc(OCCCCCCCCCCN2CCCCC2)cc1 | 600 nM | 7.66 | 78 nM | – | –
4 | CCN(CC)CCCCCCCCOc1ccc(CN(CC)CC)cc1 | 140 nM | 2.99 | 48 nM | – | –
5 | CCCCN(CCCC)CCCCOc1ccc(CN(CC)CC)cc1 | 10300 nM | 4.01 | 2520 nM | – | –
6 | CCCN(CCC)CCCCCCCCCCOc1ccc(CN(CC)CC)cc1 | 340 nM | 13.1 | 26 nM | – | –
7 | CCN(CC)Cc1ccc(OCCCCCN2CCCCC2)cc1 | 4310 nM | 6.44 | 670 nM | – | –
8 | CCN(CC)Cc1ccc(OCCCCCN2CCCC2)cc1 | 500 nM | 0.32 | 1540 nM | – | –
9 | CCN(CC)CCCCCCOc1ccc(CN(CC)CC)cc1 | 960 nM | 0.58 | 1660 nM | – | –
10 | CCN1CCN(CCCCCOc2ccc(CN(CC)CC)cc2)CC1 | 1760 nM | 0.57 | 3080 nM | – | –
11 | CCN(CC)Cc1ccc(OCCCCCCN2CCN(C)CC2)cc1 | 1820 nM | 0.48 | 3760 nM | – | –
12 | CCCN(CCC)CCCCCOc1ccc(CN(CC)CC)cc1 | 5590 nM | 3.13 | 1780 nM | – | –
13 | CCN(CC)Cc1ccc(OCCCCCCCCN2CCCCC2)cc1 | 92 nM | 12.5 | 7.3 nM | Active | Active
14 | CCN(CC)CCCCOc1ccc(CN(CC)CC)cc1 | 10600 nM | 3.87 | 2740 nM | – | –
15 | CCN1CCN(CCCCCCCCOc2ccc(CN(CC)CC)cc2)CC1 | 77 nM | 5.38 | 14 nM | – | –
16 | CCN(CC)Cc1ccc(OCCCCCCN2CCCC2)cc1 | 440 nM | 0.34 | 1280 nM | – | –
17 | CCCCN(CCCC)CCCCCCCCCCOc1ccc(CN(CC)CC)cc1 | 260 nM | 16.5 | 15 nM | – | –
18 | CCN1CCN(CCCCCCCCCCOc2ccc(CN(CC)CC)cc2)CC1 | 580 nM | 3.1 | 190 nM | – | –

Row | Structure (SMILES) | IC50 (Acetylcholinesterase) | Ratio IC50 [1] | IC50 (Cholinesterase) | Activity [2] | inhibition [3]
19 | CCCN(CCC)CCCCCCOc1ccc(CN(CC)CC)cc1 | 2160 nM | 1.61 | 1340 nM | – | –
20 | CCN(CC)Cc1ccc(OCCCCCCN2CCCCC2)cc1 | 890 nM | 0.65 | 1370 nM | – | –
21 | CCCCN(CCCC)CCCCCCCCOc1ccc(CN(CC)CC)cc1 | 140 nM | 8.45 | 17 nM | – | –
22 | CCCN(CCC)CCCCCCCCOc1ccc(CN(CC)CC)cc1 | 170 nM | 18.8 | 9.1 nM | – | –
23 | CCN(CC)Cc1ccc(OCCN2CCCCC2)cc1 | 13700 nM | 1.35 | 10100 nM | – | –
24 | CCN(CC)CCCCCCCCCCOc1ccc(CN(CC)CC)cc1 | 310 nM | 11.3 | 27 nM | – | –
25 | CCN(CC)Cc1ccc(OCCCCCCCCN2CCN(C)CC2)cc1 | 210 nM | 18.6 | 11 nM | – | –
26 | CCN(CC)Cc1ccc(OCCCCCCCCCCN2CCCC2)cc1 | 300 nM | 4.41 | 68 nM | – | –
27 | CCN(CC)Cc1ccc(OCCCCN2CCN(C)CC2)cc1 | 5580 nM | 0.57 | 9730 nM | – | –
28 | CCN(CC)Cc1ccc(OCCCCCCCCCCN2CCN(C)CC2)cc1 | 540 nM | 16.5 | 33 nM | – | –
29 | CCN(CC)Cc1ccc(OCCCCCCCCN2CCCC2)cc1 | 84 nM | 5.42 | 15 nM | – | –
30 | CCN(CC)Cc1ccc(OCCCCN2CCCC2)cc1 | 3420 nM | 2.44 | 1400 nM | – | –
31 | CCN(CC)CCCCCOc1ccc(CN(CC)CC)cc1 | 8370 nM | 1.89 | 4420 nM | – | –
32 | CCCCN(CCCC)CCCCCCOc1ccc(CN(CC)CC)cc1 | 670 nM | 2.92 | 230 nM | – | –
33 | CCN(CC)Cc1ccc(OCCN2CCN(C)CC2)cc1 | 11500 nM | 0.56 | 20300 nM | – | –
34 | CCCN(CCC)CCCCOc1ccc(CN(CC)CC)cc1 | 13700 nM | 1.17 | 11700 nM | – | –
35 | CCN1CCN(CCCCCCOc2ccc(CN(CC)CC)cc2)CC1 | 1620 nM | 0.74 | 2200 nM | – | –
36 | CCN(CC)Cc1ccc(OCCCCN2CCCCC2)cc1 | 6740 nM | 9.4 | 710 nM | – | –
